pPAFAH inh: pPAFAH enzyme inhibitors, primary screen, biochemical, fluorescence polarization, human; recombinant pPAFAH, FP-rhodamine probe fluorescence polarization; inhibition, % at 3.39 µM; actives 1.5% (n = 330,000); AID 463082, 2010;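 active = inhibition above the mean inhibition across the screen plus 3 SD, cut at about 25% in these data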;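 also: inhibitors block binding of the rhodamine activity-based probe so polarization drops; 0% = enzyme with DMSO and 100% = wells lacking pPAFAH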
PAFAH1B3 inh: PAFAH1B3 enzyme inhibitors, primary screen, biochemical, fluorescence polarization, human. recombinant PAFAH1B3, FP-rhodamine probe. inhibition, % at 3.39 µM. actives 0.28% (n = 340,000). AID 492972, 2010;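 active = inhibition above the screen-wide average of all tested compounds plus 3 SD, cut at about 25% in these data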;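 also: 0% = enzyme with DMSO only and 100% = wells lacking PAFAH1B3 protein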
Target sequence (Q15102 whole entry, looked up): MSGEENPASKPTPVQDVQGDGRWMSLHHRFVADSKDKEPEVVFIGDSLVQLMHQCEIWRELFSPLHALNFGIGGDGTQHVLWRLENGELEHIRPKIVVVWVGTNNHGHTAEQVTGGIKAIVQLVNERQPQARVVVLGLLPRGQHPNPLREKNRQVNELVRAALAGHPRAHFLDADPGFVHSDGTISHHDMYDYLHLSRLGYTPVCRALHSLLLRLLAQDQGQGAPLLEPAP
ARFGAP1 inhibitor: inhibitors of rat ARFGAP1 GAP activity, primary screen, biochemical, fluorescence polarization, GDP tracer; inhibition, % at 16.5 µM; Arfgap1-stimulated ARF1 GTP hydrolysis, GDP FP detection; actives 0.26% (n = 360,000); AID 651572, 2012;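 active = inhibition above a per-plate limit, mean inhibition of low control wells plus 3 SD, cut at about 25% in these data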;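 also: 0% = DMSO wells with enzyme and 100% = wells lacking Arfgap1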
Target sequence (Q62848 1-136 limits assumed): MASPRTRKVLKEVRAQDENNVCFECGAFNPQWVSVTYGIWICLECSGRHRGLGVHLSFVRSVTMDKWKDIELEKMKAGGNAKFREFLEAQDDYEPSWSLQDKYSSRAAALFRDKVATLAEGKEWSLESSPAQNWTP
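Assay system: purified rat His6-Arfgap1 residues 1-136 (GAP domain); Reagent: human Δ17 ARF1 bound to GTP; Dosing: 16.5 µM single point, 1.26% DMSO; Times: GTP hydrolysis reaction 2 h at 25 °C; Signal: FP, GDP Alexa 633 tracer displaced from anti-GDP antibody, 620/688 nm; Measure: % inhibition from polarization.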
PAFAH1B2 FP inh: PAFAH1B2 enzyme inhibitors, primary screen, biochemical, fluorescence polarization, human; Platelet-activating factor acetylhydrolase IB subunit alpha2 (Homo sapiens), P68402; recombinant PAFAH1B2, FP-rhodamine activity probe; inhibition, % at 3.39 µM; actives 1.2% (n = 340,000);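 active = inhibition above the mean of all tested compounds plus 3 SD, cut at about 24% in these data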;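 also: 0% = enzyme with DMSO and 100% = wells lacking PAFAH1B2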
ASAP1 inh: inhibitors of human ASAP1 ArfGAP activity, primary screen, biochemical, fluorescence polarization; actives 0.19% (n = 360,000); ASAP1-stimulated ARF1 GTP hydrolysis, GDP FP detection; Arf-GAP with SH3 domain, ANK repeat and PH domain-containing protein 1 (Homo sapiens), …; AID 624377, 2012; inhibition, % at 16.5 µM; in the data active = inhibition above about 25%;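 also: 0% = vehicle with enzyme and substrate and 100% = no enzyme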
PAFAH2 inh: PAFAH2 enzyme inhibitors, primary screen, biochemical, fluorescence polarization, human; Platelet-activating factor acetylhydrolase 2, cytoplasmic (Homo sapiens), Q99487; recombinant PAFAH2, FP-rhodamine activity probe; inhibition, % at 3.39 µM; actives 0.99% (n = 340,000); AID 492956, 2010;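 active = inhibition above the mean over all tested compounds plus 3 SD, cut at about 30% in these data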;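 also: inhibitors block probe labeling of enzyme so polarization drops; 0% = enzyme with DMSO and 100% = wells lacking PAFAH2 protein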
The depositor's hits bear a star; nt = no result shown. Sampled rows, rich in hits. Any-hit rate of the full collection: about 2.7%.

SMILES | pPAFAH inh | PAFAH1B3 inh | ARFGAP1 inhibitor | PAFAH1B2 FP inh | ASAP1 inh | PAFAH2 inh
CC(=O)N(Cc1c(C)nn(-c2ccccc2)c1Cl)c1ccc(Cl)cc1 | 4 | 9 | -6 | 19 | -16 | -4
O=C(NCCc1ccc(Cl)cc1)C1CCCN1C(=O)Nc1ccccc1 (stereo not given) | 1 | 8 | 2 | 26* | 13 | 2
O=C(COC(=O)/C=C/c1cccc(C(F)(F)F)c1)Nc1cccc(S(=O)(=O)NC2=NCCC2)c1 | nt | nt | 0 | nt | -3 | nt
COC(=O)c1ccsc1NS(C)(=O)=O | nt | nt | -7 | nt | 6 | nt
CC(C)NS(=O)(=O)c1ccc(OCC(=O)N2CCCC2)cc1 | 13 | -3 | -7 | 4 | 1 | -4
CC(C)(C)c1ccc(C(=O)NCCC(=O)N2CCN(c3ncccn3)CC2)cc1 | 0 | -1 | -6 | 30* | -4 | 1
Cc1ccc(S(=O)(=O)NC(=O)Nc2ccc(N(C)C)cc2)cc1 | 25* | 7 | -110 | 6 | -84 | 0
COc1ccc(CN2CCN(c3cccc(C)c3C)CC2)cc1OC | 5 | -2 | 34* | 3 | 1 | -7
Cc1ccc(NC2=C/C(=N/S(=O)(=O)c3cccs3)c3ccccc3C2=O)cc1C | -2 | 10 | 1 | -3 | -6 | 1
CC(=NNc1cc(C)c2cc(C)ccc2n1)c1ccccn1 | nt | nt | -4 | nt | 4 | nt
CCN1CC(CN(C)Cc2nc(-c3ccc(C(F)(F)F)cc3)oc2C)CC1=O (stereo not given) | 30* | 6 | -1 | 3 | -2 | 4
COc1ccc(-c2csc(NC(=O)C3CC(=O)N(c4ccc5c(c4)OCCO5)C3)n2)cc1 (stereo not given) | 25* | 2 | -2 | -2 | 5 | -13
Nn1c(SCC(=O)N2CCN(S(=O)(=O)c3ccc(Cl)cc3)CC2)nnc1-c1cccs1 | 31* | -1 | 4 | 23 | -7 | 4
CCOc1cc(/C=N/Nc2ccc(S(=O)(=O)Nc3ccccc3C(=O)O)cc2[N+](=O)[O-])cc(Cl)c1O | nt | nt | -11 | nt | 9 | nt
CN1C(=O)/C(=C/c2ccc(O)c([N+](=O)[O-])c2)N(C)C1=S | -3 | -1 | -13 | 7 | 0 | 0
COc1ccc(NC(=O)N(C)C[C@H]2Oc3ccc(NC(=O)Cn4cnnn4)cc3C(=O)N([C@H](C)CO)C[C@@H]2C)cc1 | 1 | 10 | -5 | 3 | 2 | 1
COc1ccccc1C(=O)NCCC(=O)N(C)CC(=O)Nc1ccc(N2CCOCC2)cc1 | -1 | 5 | 10 | 2 | -3 | 1
O=C(COC(=O)c1cccc(S(=O)(=O)N2CCN(c3ccccc3)CC2)c1)NCc1ccco1 | 26* | 9 | 16 | 5 | -1 | 15
Nc1c(/C=C2/C=CC(=O)C(O)=C2)c(=O)nc2sc(CC(=O)N3CCCCC3)nn12 | 32* | 19 | -4 | 54* | -15 | 35*
CN(C)CCCNS(=O)(=O)c1ccc(N2CCN(Cc3ccc4c(c3)OCO4)CC2)c([N+](=O)[O-])c1 | 1 | -6 | -1 | 8 | 6 | 4
COc1cccc(-n2c(CNc3ccc(F)cc3)nnc2SCC(N)=O)c1 | 3 | 2 | -7 | 26* | -2 | 2
CCN1CC2=C(OC(N)=C(C#N)C2c2cccs2)/C(=C/c2cccs2)C1 (stereo not given) | 19 | 5 | 4 | 2 | 7 | 4
COc1ccc(NC(=O)N(C)C[C@H]2Oc3c(NC(=O)Nc4ccc(C(F)(F)F)cc4)cccc3C(=O)N([C@H](C)CO)C[C@@H]2C)cc1 | 1 | 7 | 2 | 36* | 7 | -3
COc1ccc(CCCNC(=O)C2Cc3c(-c4cccc(C(C)=O)c4)ccnc3O2)cc1 (stereo not given) | nt | nt | 7 | nt | 1 | nt
C=CCOn1c(=O)c(-c2ccc(OC)cc2)[n+]([O-])c2ccccc21 | 33* | 8 | -4 | 4 | -2 | 12
COc1cccc(C(=S)N2CCOCC2)c1OS(=O)(=O)c1ccc(Cl)cc1 | 27* | 11 | -6 | -3 | 5 | -2
